The source made the active and inactive calls. The rule behind the calls is not given here.
Experiments:
Semliki Forest virus [1] = test: Antiviral activity against SFV infected in BHK cells assessed as surviving virus fraction at 50 uM after 14 hrs by luciferase reporter gene assay; format: functional; set-up: scale not given here
[2] = Cytotoxicity against human HuH7 cells assessed as cell viability at 50 uM after 24 hrs
[3] = Cytotoxicity against human HuH7 cells assessed as cell viability at 500 uM after 24 hrs; format: cell-based, Huh-7; details: read-out: Activity
How it was run: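 Huh-7 human hepatocellular carcinoma cells exposed 24 h to derivative at 500 µM in an extended cytotoxicity analysis. Viability measured as intracellular ATP content and reported as surviving fraction.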

Semliki Forest virus [4] = test: Antiviral activity against SFV infected in BHK cells after 14 hrs by luciferase reporter gene assay; format: functional, organism-based
How it was run: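 SFV-Rluc reporter virus from infectious cDNA clone; BHK-21 cells infected at low multiplicity (0.001 PFU/cell) and incubated 14 h, spanning over 2 infectious cycles. Serial dilutions of each derivative tested. Luciferase read-out as surviving virus fraction. IC50 from a sigmoidal dose-response fit; means ± SD, n = 6. 3′-Amino-3′-deoxyadenosine (20 µM) served as screen positive control.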

Semliki Forest virus [5] = test: Antiviral activity against SFV infected in BHK cells assessed as surviving virus fraction at 200 uM after 14 hrs by luciferase reporter gene assay in presence of 50 ug/ml guanosine; format: functional, organism-based
Semliki Forest virus [6] = test: Antiviral activity against SFV infected in BHK cells assessed as surviving virus fraction at 20 uM after 14 hrs by luciferase reporter gene assay; format: functional
How it was run: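 BHK-21 cells were infected with the luciferase marker virus SFV-Rluc, made from an infectious cDNA clone, at a low multiplicity of 0.001 PFU/cell. Infection ran through more than 2 infectious cycles over a 14 h incubation, and the read-out was luciferase reporter activity. The surviving fraction was the percentage of viral replication remaining. The screen was automated and run in triplicate.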

Semliki Forest virus [7] = test: Antiviral activity against SFV infected in BHK cells assessed as decrease in surviving virus fraction at 200 uM treated 1 hr after viral adsorption measured after 5 hrs by luciferase reporter gene assay; format: functional, organism-based
How it was run: (§1)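 Time-of-addition run with SFV-Rluc at high multiplicity (5 PFU/cell) in BHK-21 cultures, covering a single replication cycle. Compound present throughout (0-5 h), only during adsorption (0-1 h), at 1-5 h, or at 2-5 h. Surviving fraction is the remaining Renilla luciferase activity, read at 5 h per legend (4.5 h in text); means ± SD, n = 4.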

Semliki Forest virus [8] = test: Antiviral activity against SFV infected in BHK cells assessed as decrease in surviving virus fraction at 50 uM treated 1 hr after viral adsorption measured after 5 hrs by luciferase reporter gene assay; format: functional, organism-based; how it was run: as §1
Semliki Forest virus [9] = test: Antiviral activity against SFV infected in BHK cells assessed as decrease in surviving virus fraction at 200 uM treated during time of viral adsorption for 1 hr measured after 5 hrs by luciferase reporter gene assay; format: functional, organism-based; how it was run: as §1
Semliki Forest virus [10] = test: Antiviral activity against SFV infected in BHK cells assessed as surviving virus fraction at 50 uM after 14 hrs by luciferase reporter gene assay in presence of 50 ug/ml guanosine; format: functional, organism-based
Semliki Forest virus [11] = test: Antiviral activity against SFV infected in BHK cells assessed as decrease in surviving virus fraction at 50 uM treated during time of viral adsorption for 1 hr measured after 5 hrs by luciferase reporter gene assay; format: functional, organism-based; how it was run: as §1
Semliki Forest virus [12] = test: Antiviral activity against SFV infected in BHK cells assessed as decrease in surviving virus fraction at 50 uM treated 2 hr after viral adsorption measured after 5 hrs by luciferase reporter gene assay; format: functional, organism-based; how it was run: as §1
Sindbis virus = test: Antiviral activity against Sindbis virus infected in BHK cells assessed as inhibition of RNA synthesis after 14 hrs by [3H]uridine incorporation assay; format: functional, organism-based
How it was run: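 Sindbis virus from infectious cDNA clone grown in BHK-21 cells. Viral RNA synthesis rate measured by [3H]-uridine labeling. Serial compound dilutions from 16 pM to 50 µM. IC50 from nonlinear regression to sigmoidal dose-response curves; means ± SD, n = 4.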

Semliki Forest virus [13] = test: Antiviral activity against SFV infected in BHK cells assessed as decrease in surviving virus fraction at 200 uM treated 2 hr after viral adsorption measured after 5 hrs by luciferase reporter gene assay; format: functional, organism-based; how it was run: as §1

Compound | Activity (Semliki Forest virus [1]) [%] | viability at 24 h, 50 µM [2] [%] | viability at 24 h, 500 µM [3] [%] | IC50 (Semliki Forest virus [4]; read-out: IC50) [µM] | IC50 (Semliki Forest virus [4]; read-out: pIC50 (converted)) [µM] | Activity (Semliki Forest virus [5]) | Activity (Semliki Forest virus [6]) [%] | Activity (Semliki Forest virus [7]) | Activity (Semliki Forest virus [8]) | Activity (Semliki Forest virus [9]) | Activity (Semliki Forest virus [10]) | Activity (Semliki Forest virus [11]) | Activity (Semliki Forest virus [12]) | IC50 (Sindbis virus; read-out: IC50) [µM] | IC50 (Sindbis virus; read-out: pIC50 (converted)) [µM] | Activity (Semliki Forest virus [13])
CC(=O)OC[C@]12CC[C@]3(C(C)C)C1=C1[C@H](C[C@@H]4[C@@]5(C)CC[C@H](OC(C)=O)C(C)(C)[C@@H]5CC[C@@]4(C)[C@]1(C)CC2)n1c(=O)n(-c2cccc([N+](=O)[O-])c2)c(=O)n13 | 3 | 108 | > 80 | 22.9 | 22.9 | – | – | – | – | – | – | – | – | – | – | –
NC(=O)c1ncn([C@@H]2O[C@H](CO)[C@@H](O)[C@H]2O)n1 [RIBAVIRIN] | – | – | – | 95.1 | 95.5 | inactive | – | – | – | – | – | – | – | – | – | –
CC(=O)OC[C@]12CC[C@]3(C(C)C)O[C@]13[C@H]1CC[C@@H]3[C@@]4(C)CC[C@H](OC(C)=O)C(C)(C)[C@@H]4CC[C@@]3(C)[C@]1(C)CC2 | 16 | 92 | > 80 | 13.3 | 11.5 | – | – | – | – | – | – | – | – | – | – | –
CCCCn1c(=O)n2n(c1=O)[C@]1(C(C)C)CC[C@]3(COC(C)=O)CC[C@]4(C)C(=C31)[C@@H]2C[C@@H]1[C@@]2(C)CC[C@H](OC(C)=O)C(C)(C)[C@@H]2CC[C@]14C | 19 | 81 | > 80 | 37.9 | 38 | – | – | – | – | – | – | – | – | – | – | –
Nc1ncnc2c1ncn2[C@@H]1O[C@H](CO)[C@@H](N)[C@H]1O | – | – | – | 18 | – | – | 12 | – | – | – | – | – | – | – | – | –
C=C(C)[C@@H]1CC[C@]2(CO)CC[C@]3(C)[C@H](CC[C@@H]4[C@@]5(C)CC[C@H](OC(C)=O)C(C)(C)[C@@H]5CC[C@]43C)[C@@H]12 | 3 | 86 | > 80 | 24.2 | 24 | – | – | – | – | – | – | – | – | – | – | –
C=C(C)[C@@H]1CC[C@]2(CO)CC[C@]3(C)[C@H](CC[C@@H]4[C@@]5(C)CC[C@H](O)C(C)(C)[C@@H]5CC[C@]43C)[C@@H]12 [BETULIN] | 7 | 83 | > 80 | 45.5 | 45.7 | – | – | – | – | – | – | – | – | – | – | –
C=C(C)[C@@H]1CC[C@]2(COC3CCCCO3)CC[C@]3(C)[C@H](CC[C@@H]4[C@@]5(C)CC[C@H](O)C(C)(C)[C@@H]5CC[C@]43C)[C@@H]12 (stereo not given in full) | 11 | 92 | > 80 | 17.2 | 17.4 | – | – | Active | Active | inactive | Active | inactive | Active | 1.9 | 1.91 | –
CC(C)[C@@H]1CC[C@]2(C(=O)O)CC[C@]3(C)[C@H](CC[C@@H]4[C@@]5(C)CCC(=O)C(C)(C)[C@@H]5CC[C@]43C)[C@@H]12 [DIHYDROBETULONIC ACID] | 14 | 102 | > 80 | 30.6 | 30.2 | – | – | – | – | – | – | – | – | – | – | –
CC(=O)OC[C@]12CC[C@]3(C(C)C)C1=C1[C@H](C[C@@H]4[C@@]5(C)CC[C@H](OC(C)=O)C(C)(C)[C@@H]5CC[C@@]4(C)[C@]1(C)CC2)n1c(=O)n(Cc2ccccc2)c(=O)n13 | 1 | 101 | > 80 | 35.9 | 36.3 | – | – | – | – | – | – | – | – | – | – | –
C=C(C)[C@@H]1CC[C@]2(C(=O)O)CC[C@]3(C)[C@H](CC[C@@H]4[C@@]5(C)CC[C@H](O)C(C)(C)[C@@H]5CC[C@]43C)[C@@H]12 [BETULINIC ACID] | 18 | 123 | > 80 | 14.6 | 14.5 | – | – | Active | Active | inactive | Active | inactive | Active | 0.5 | 0.457 | Active
CC(=O)OC[C@]12CC[C@]3(C(C)C)C1=C1[C@H](C[C@@H]4[C@@]5(C)CC[C@H](OC(C)=O)C(C)(C)[C@@H]5CC[C@@]4(C)[C@]1(C)CC2)n1c(=O)n(-c2ccccc2)c(=O)n13 | 13 | 87 | > 80 | 19.7 | 19.5 | – | – | Active | Active | inactive | Active | inactive | Active | 6.1 | 6.17 | –
CC(=O)OC[C@]12CC[C@]3(C(C)C)C1=C1[C@H](C[C@@H]4[C@@]5(C)CC[C@H](OC(C)=O)C(C)(C)[C@@H]5CC[C@@]4(C)[C@]1(C)CC2)n1c(=O)n(-c2cccc(Cl)c2)c(=O)n13 | 1 | 95 | > 80 | 22.1 | 22.4 | – | – | – | – | – | – | – | – | – | – | –
C=C(C)[C@@H]1CC[C@]2(C=O)CC[C@]3(C)[C@H](CC[C@@H]4[C@@]5(C)CCC(=O)C(C)(C)[C@@H]5CC[C@]43C)[C@@H]12 [BETULONAL] | 8 | 90 | 52 | 38.3 | 38 | – | – | – | – | – | – | – | – | – | – | –
C=C(C)[C@@H]1CC[C@]2(COC(C)=O)CC[C@]3(C)[C@H](CC[C@@H]4[C@@]5(C)CCC(=O)C(C)(C)[C@@H]5CC[C@]43C)[C@@H]12 | 11 | 83 | > 80 | 48.5 | 47.9 | – | – | – | – | – | – | – | – | – | – | –
C=C(C)[C@@H]1CC[C@]2(C(=O)O)CC[C@]3(C)[C@H](CC[C@@H]4[C@@]5(C)CCC(=O)C(C)(C)[C@@H]5CC[C@]43C)[C@@H]12 [BETUNOLIC ACID] | 13 | 89 | > 80 | 13.3 | 13.2 | – | – | – | – | – | – | – | – | – | – | –
CC(=O)OC[C@]12CCC(C(C)C)=C1[C@H]1CC[C@@H]3[C@@]4(C)CC[C@H](OC(C)=O)C(C)(C)[C@@H]4CC[C@@]3(C)[C@]1(C)CC2 | 15 | 87 | > 80 | 43.2 | 42.7 | – | – | – | – | – | – | – | – | – | – | –
